Reference: the EternaBench riboswitch data

Tested on: MS2 coat protein
Assay: apparent Kd, MS2 coat protein; higher = weaker binding; RNA-MaP array; FMN 200 µM where present
Procedure, shortened: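 On Illumina sequencing-chip clusters, designs were transcribed by stalled E. coli RNA polymerase and titrated with SNAP-549-labelled MS2 coat protein (0.7 or 1.5 nM, doubling to 3 µM), without and then with constant ligand, in 100 mM Tris-HCl pH 7.5, 80 mM KCl, 4 mM MgCl2, BSA, DTT, yeast tRNA and Tween-20. Apparent Kd is the median of filtered per-cluster curve fits to green signal normalised to red-channel RNA signal and control-cluster median Fmax.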

[1] = designed as: ON switch for flavin mononucleotide, no ligand
[2] = ligand present: flavin mononucleotide, designed as: ON switch for flavin mononucleotide
[3] = designed as: OFF switch for flavin mononucleotide, no ligand
[4] = ligand present: flavin mononucleotide, designed as: OFF switch for flavin mononucleotide

Sequence | apparent Kd [1] | apparent Kd [2] | apparent Kd [3] | apparent Kd [4]
UUGGCAACGUAGAAGGGUGACAUGAGGAUCACCCAUGUGCCGAUAUUUCUCGAGAUAUGUCGGCCACAGGAUAUACGUGCCAUC | 32.3 nM | 57.9 nM |  | 
UUGGCGCGAUCCUUGGUCUCACAUGAGGAUCACCCAUGUAGAGAGGAUAUGCAUAGGGCCCAAUGGCAGAAGGCUCUACAUGAG |  |  | 67.1 nM | 71.2 nM
UUGUAAUGAUUAGGAUAUUAUUAAUAGAACUUUAUGAUAUACAUGAGGAUCACCCAUGUUACUUAUAAGAAGGAAUCGUAUUAU |  |  | 21.2 nM | 16.8 nM
UUGUACAUAGGAUAUAGUUGUUUCUACAUGAGGAUCACCCAUGUUAUUCCUCUCUCCCUUCUAGAAGGAUGUUUUU |  |  | 40.9 nM | 38 nM
UUGUUACAUGAGGAUCACCCAUGUGAGGAUAUGGCCCGCCCGGCGUGAGCUGGUUUUGUCAGAAGGCGCGUGGG |  |  | 111 nM | 159 nM
UUGUUACAUGAGGAUCACCCAUGUGAGGAUAUGGUUCGGUACUGUCAUGUCGCGUACUCCAGAAGGCACAUGUU |  |  | 97.1 nM | 303 nM
UUGUUAGGGAGAGGAUAUUGACAUGAGGAUCACCCAUGUAUUUGGGAGUGUUUACUGAAUUCUCACGAGAAGGCUUACAAAUUU |  |  | 584 nM | 534 nM
UUGUUAUAUGUAGGAUAUGCAUAUUAUUAUUAUGCAGAAGGACAUGAGGAUCACCCAUGUAUAUUAUUGUUAUAUGUUAUAUAU |  |  | 23 nM | 25.4 nM
UUGUUAUAUGUAGGAUAUGCAUAUUAUUAUUAUGCAGAAGGACAUGAGGAUCACCCAUGUAUAUUGUUAUUAUAUAUUAUAUAU |  |  | 24.2 nM | 32.5 nM
UUGUUAUGUGUAGGAUAUGCAUAUUAUUAUUAUGCAGAAGGACAUGAGGAUCACCCAUGUGUAUUGUUAUUAUAUAUUAUAUAU |  |  | 22.8 nM | 30.5 nM
UUGUUGUAUGUAGGAUAUGCAUAUUAUUAUUAUGCAGAAGGACAUGAGGAUCACCCAUGUGUAUUAUUAUUAUAUAUUAUAUAU |  |  | 25.5 nM | 44.1 nM
UUGUUGUAUGUAGGAUAUGCGUGUUAUUAUUAUGCAGAAGGACAUGAGGAUCACCCAUGUGUAUUAUUAUUAUAUAUUAUAUAU |  |  | 21.5 nM | 19.6 nM
UUUAAACAGUCAGGAUAUGUAACGCACAACGGCGCAGAAGGGACAUGAGGAUCACCCAUGUUAUGGUUCUGGUACUAUGACGUU |  |  | 18.4 nM | 22.9 nM
UUUAAACAUGAGGAUCACCCAUGUCGUUCAAAUCAAGGAUAUCAAGCGUGUGAGCACACUUGAGAAGGUGAAGCUC | 31 nM | 60.8 nM |  | 
UUUAAGCUCACAUGAGGAUCACCCAUGUCCGUUCGCCCGGACAGAAGGCACCCAUGACAAUGCGGUGAGGAUAUGUCAGCAAGG | 120 nM | 13.1 nM |  | 
UUUAAUUUGUAGAAGGACGACUAUUAAUAUUUCGUAGGAUAUACUAUUUACAUGAGGAUCACCCAUGUUUAAAUGGAACAAUGU |  |  | 8.35 nM | 12.4 nM
UUUACAUGAGGAUCACCCAUGUCUUGAAAGAUUAGUUUUGGUGAGGAUAUACAUGAUAAAGAAUUGUAGAAGGCACUGGGUACA | 258 nM | 124 nM |  | 
UUUAGUUGCGGGCAGGAUAUGUAUUAAAAUACAUGAGGAUCACCCAUGUGCGGGUGUAACACCCGACAGAAGGGCCAAUCGCGAC | 388 nM | 28.6 nM |  | 
UUUAUAAAGGUAGGAUAUUGUAUUAUAAUUAAAUAAGAAGGAUCUCACAUGAGGAUCACCCAUGUAAGAGGAUCACCCAUGUAU |  |  | 8.68 nM | 9.25 nM
UUUAUAAAUUAGAAGGCGAGAUAAAAUACAAUAGACAUGAGGAUCACCCAUGUGUACCCAUGUUUUGAGGAUAUAGUCAUAUAU | 804 nM | 536 nM |  | 
UUUAUAAAUUAGAAGGCGGGAUGAAUUACAAUAGACAUGAGGAUCACCCAUGUGUAUUCAUGUCUUGAGGAUAUAGUCAUAUAU | 271 nM | 110 nM |  | 
UUUAUAUAGUAAGGAUAUGUAUUAUUUCUAUCAACAGAAGGUACUGACAUGAGGAUCACCCAUGUUUUAGUGUGGGCAUGUAGU |  |  | 261 nM | 381 nM
UUUAUAUAGUAAGGAUAUGUAUUAUUUUUGUCAACAGAAGGUACUGACAUGAGGAUCACCCAUGUUUUAGUGUGGGCAUGUAGU |  |  | 219 nM | 283 nM
UUUAUGGGACAGAAGGGCAUUUACAUGAGGAUCACCCAUGUUCAUCAUUGCAGGAUAUGUAUUACAUGAGGAUCACCUAUGUUC | 170 nM | 82.5 nM |  | 
UUUAUUAAACAAGGAUAUCAUUUGUGUACAAGUUUUACAUGAGGAUCACCCAUGUUAAAUGGUUUUGAGAAGGUGUUUAGAAUU | 34.2 nM | 25.2 nM |  | 
UUUAUUAACAAGAAGGCAUACAUGAGGAUCACCCAUGUUCUACAUGGAUAAUGAGGAUAUUGCUAAUACAUGAGGAUCACCCAU |  |  | 50.6 nM | 53 nM
UUUAUUUAGGCAGGAUAUACAUGUAUAUAUAUUUUUUUAUAUAUUAUUACAUGAGGAUCACCCAUGUAGAAGGGCCUUAUUAUA |  |  | 75.6 nM | 89.1 nM
UUUAUUUCGGCAGGAUAUACAUGUAUAUAUAUUUCUUUAUAUCUUAUUACAUGAGGAUCACCCAUGUAGAAGGGCCUUCUUAUC |  |  | 47.7 nM | 46 nM

Sequence | apparent Kd [1] | apparent Kd [2] | apparent Kd [3] | apparent Kd [4]
UUUAUUUUGCAAGGAUAUGUUUAAUUUUAGUUUCCUUAUACAUGAGGAUCACCCAUGUUAUACUUACAGAAGGUGCAUAAUUUU |  |  | 81.6 nM | 59 nM
UUUCAGUCAGGAUAUCGUUAAUUUAAUUGUUUGUAUUAGUUCGAGAAGGGACAUGAGGAUCACCCAUGUACUUU |  |  | 24.3 nM | 25.5 nM
UUUCCGCGAGGAUAUGCGGGCUGUGCUUUUCAUUUCUUACAACAUGAGGAUCACCCAUGUAGAAGGUGCUUCUU |  |  | 213 nM | 189 nM
UUUCUUGGGCAAGGAUAUCCUGUGCGGUUCCGGCUCGUGUCUGUCACAUGAGGAUCACCCAUGUGGGAGAAGGUGCCUGCAGUC |  |  | 6.22 nM | 7.07 nM
UUUGACAGCUAGAGUUGUUAAGUACAUGAGGAUCACCCAUGUCAGGAUAUCCUUCCGCAAUGCGAGGAGAAGGGACAGGGUCCC |  |  | 104 nM | 232 nM
UUUGAUUAUGUGAGGAUAUACUGUUUGUAUUGAUUGUAGAAGGUACAUGAGGAUCACCCAUGUUUUGUAUUUAU |  |  | 18.6 nM | 19.4 nM
UUUGUAUAGCAAGGAUAUGUUUAAUUAUAGUUGCCUCAUACAUGAGGAUCACCCAUGUUUUACUUACAGAAGGUGCAAUGAUUU |  |  | 316 nM | 317 nM
UUUGUUUUGCAAGGAUAUGUUUAAUUUUAUUUUCCUUACACAUGAGGAUCACCCAUGUUAUACUUACAGAAGGUGCGUAAUUUG |  |  | 158 nM | 151 nM
UUUUAACAUGAGGAUCACCCAUGUGAGGAUAUCGAAAUUUAUAUUAAUAUUAAUAAUUCGAGAAGGCACAUUUU |  |  | 142 nM | 137 nM
UUUUAACAUGAGGAUCACCCAUGUGAGGAUAUCGAAAUUUAUAUUAAUAUUAAUAUAACGAGAAGGCACAUUUU |  |  | 52 nM | 70.2 nM
UUUUAACAUGAGGAUCACCCAUGUGAGGAUAUCGAAAUUUAUAUUAAUAUUAUUUUAACGAGAAGGCACAUUUU |  |  | 76.7 nM | 84.2 nM
UUUUAACAUGAGGAUCACCCAUGUGAGGAUAUCGAAAUUUAUAUUAAUAUUUAUAUUUCGAGAAGGCACAUUUU |  |  | 204 nM | 191 nM
UUUUAACAUGAGGAUCACCCAUGUGAGGAUAUCGAAAUUUAUAUUAAUAUUUUUAAAACGAGAAGGCACAUUUU |  |  | 61.3 nM | 84.8 nM
UUUUACAUAGGAUAUAGUUUCUUUUACAUGAGGAUCACCCAUGUUUCUCUUCUCUCUCUUCUAGAAGGAUGUUUCU |  |  | 34.8 nM | 31.4 nM
UUUUACAUAGGAUAUAGUUUGUUGUACAUGAGGAUCACCCAUGUUUUUGGUUGUGCUUUUCUAGAAGGAUGUUUCU |  |  | 47.7 nM | 41.7 nM
UUUUACCAAGGAUAUACAUUUUUUUUAUUAUUUUCAUUAUAACAUGAGGAUCACCCAUGUAGAAGGUGGAUUUU |  |  | 54 nM | 47.9 nM
UUUUACGGAGGAUAUACAUUUUUUUUAUUAUCCUCAUUAUUACAUGAGGAUCACCCAUGUAGAAGGCCGAUUUU |  |  | 42.6 nM | 173 nM
UUUUAGAGAGGAUAUACAUUUUUUUAUUUAUUUAUAAUAUUACAUGAGGAUCACCCAUGUAGAAGGCUCAUUUU |  |  | 28.8 nM | 22 nM
UUUUAGGAAGGAUAUACAUUUUUUUUAUUAUCCUCAUUAUUACAUGAGGAUCACCCAUGUAGAAGGUCCAUUUU |  |  | 172 nM | 137 nM
UUUUAGGUAGGAUAUACAUUUUUUUUAUUAUCCUCAUUAUUACAUGAGGAUCACCCAUGUAGAAGGACCAUUUU |  |  | 215 nM | 341 nM
UUUUAGUAAGGAUAUGCGUAGAUCUACGAAAGUAGAUCUACGCAGAAGGUACAUGAGGAUCACCCAUGUAGAUU |  |  | 21.5 nM | 26.7 nM
UUUUAGUCAGGAUAUACAUGAGGAUCACCCAUGUAAAAUUUUAAUUUAAUUUUAAGGUGUAGAAGGGACAUUAA |  |  | 27.6 nM | 29.4 nM
UUUUAUAGAACAGGAUAUGUGGGCGGGUCCGACGGGAUCCACCACAUGAGGAUCACCCAUGUGACACAGAAGGGUUCCAGAAAC | 474 nM | 24.2 nM |  | 
UUUUGGCAUGUAGGAUAUGGGUCCGAUUAGGAUUUAGAAGGACAUGAGGAUCACCCAUGUGCAUUUAAUUGGUCUUUUUUUUUU |  |  | 102 nM | 133 nM
UUUUGGUCAGGAUAUUGUUAGUUUAGUUGUUUGUAUUAGUUCGAGAAGGGACAUGAGGAUCACCCAUGUGGUUU |  |  | 71.8 nM | 58.9 nM
UUUUUAAAUAUAGGAUAUGGAAACAUGAGGAUCACCCAUGUAUGAUAAGAUAAAUUAUGAUAUAGCCAGAAGGAUAUUAUUUUU | 32.1 nM | 29.7 nM |  | 
UUUUUGUCAGGAUAUCAAAAGUACUACUUCGGUAGUACUUUUGAGAAGGGACAUGAGGAUCACCCAUGUAGUUU |  |  | 61.4 nM | 285 nM
